Measured values pooled from the literature.
Each line is one published result; the experiments were not run side by side.
Target: Mitogen-activated protein kinase kinase kinase 10 (MAP3K10, Homo sapiens, UniProt Q02779)

SMILES	test	conditions	remaining binding [%]
O=C(c1ccc(Nc2ncc(Cl)c(-c3ccc(Cl)s3)n2)cc1)N1CCC(N2CCCC2)CC1	binding, competition with immobilised ligand	1 µM	0
O=C(NCC1CCOCC1)c1n[nH]cc1NC(=O)c1c(F)cccc1F	binding, competition with immobilised ligand	1 µM	100
C[C@H](c1cccc(C#N)c1)n1cc(Cl)cc(C(N)=O)c1=N	cell-free assay, competition with immobilised ligand	1 µM	100
Nc1ncc2c(n1)-c1c([nH]c3ccc(C#CC4CC4)cc13)CCCC2	binding, competition with immobilised ligand	1 µM	91
CCN1CCN(Cc2ccc(C(=O)Nc3ccc(C)c(Oc4ccc5c(c4)CC(=O)N5)c3)cc2C(F)(F)F)CC1	binding, competition with immobilised ligand	1 µM	100
CN1CCN(c2cnc3c(C4CCN(C(=O)c5ccc(OC(F)(F)F)cc5N)CC4)ncnc3c2)CC1	cell-free assay, competition with immobilised ligand	1 µM	100
CN(C)c1nccc(-c2cnn3ncccc23)n1	binding	1 µM	98
CN(C(=O)c1ccccc1)c1cc(N(C)c2ccc3c(c2)CCc2ccc(C(=O)NCCN4CCOCC4)cc2C3=O)ccc1F	cell-free assay, competition with immobilised ligand	1 µM	75
CN(CCCC(F)(F)F)c1nccc(-c2cnn3ncccc23)n1	binding	1 µM	0
O=C(c1ccc(Nc2nccc(-c3cc4ccccc4s3)n2)cc1)N1CCC(N2CCCC2)CC1	binding, competition with immobilised ligand	1 µM	21
COc1cnc(Nc2cccc(S(N)(=O)=O)c2)nc1N1CCN(c2ccccc2)C(=O)C1	binding, competition with immobilised ligand	1 µM	79
N[C@@H]1CCN(c2nccc(-c3cnn4ncccc34)n2)C1	binding	1 µM	100
O=C(NCCCN1CCOCC1)c1ccc(Nc2ncc(Cl)c(-c3ccc(Cl)s3)n2)cc1	binding, competition with immobilised ligand	1 µM	3
CN(C)c1ncc(F)c(-c2cnn3ncccc23)n1	binding	1 µM	100
c1cncc(-c2cccc(Nc3nccc(NC4CCCCC4)n3)c2)c1	binding, competition with immobilised ligand	10 µM	49
O=c1nc(-c2ccccn2)sc2ccccc12	binding, competition with immobilised ligand	1 µM	100
COc1ncc2cc3ccccc3nc2c1C#N	cell-free assay, competition with immobilised ligand	5 µM	79
CN(c1nccc(-c2cnn3ncccc23)n1)C1CC1	binding	1 µM	76
c1ccc(N2CCN(Cc3nc4ccccc4[nH]3)CC2)nc1	binding, competition with immobilised ligand	1 µM	93
CN(C)c1nccc(-c2cnc3ncccn23)n1	binding	1 µM	72
CC(=O)N1CCC(c2ccc(C(=O)NC(=N)N)cc2C(F)(F)F)CC1	cell-free assay, competition with immobilised ligand	1 µM	95
